Source: ChEMBL document CHEMBL3351252, “Design, synthesis, and structure-activity relationship studies of a series of [4-(4-carboxamidobutyl)]-1-arylpiperazines: insights into structural features contributing to dopamine D3 versus D2 receptor subtype selectivity” (J Med Chem, 2014)
Calls of active or inactive are those of the source. The calls are words filed in the database; no cut-off is given here.

Columns and labels:
[1] = molecular target: T1, D(3) dopamine receptor (Homo sapiens, UniProt P35462); assay: Displacement of [125I]IABN from human D3R expressed in HEK293 cell membranes by gamma counting method
[2] = molecular target: T2, D(2) dopamine receptor (Homo sapiens, UniProt P14416); assay: Displacement of [125I]IABN from human D2LR expressed in HEK293 cell membranes by gamma counting method
[3] = species on record: Homo sapiens; assay: Selectivity index, ratio of Ki for human D2LR to Ki or human D3R
[4] = molecular target: T2, D(2) dopamine receptor; assay: Antagonist activity against human D2LR expressed in CHOK1 cells assessed as inhibition of pergolide-induced beta-arrestin translocation by beta-galactosidase based beta-arrestin recruitment assay; assay type: cell-based, CHO-K1
[5] = molecular target: T2, D(2) dopamine receptor; assay: Agonist activity at human D2R expressed in CHO cells assessed as stimulation of mitogenesis at 10 uM after 24 hrs by [3H]thymidine uptake assay relative to quinpirole; assay type: cell-based
In short: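 CHOp-D2 cells grown 48–72 h, then serum-starved 24 h. Exposed to 10 μM compound in serum-free α-MEM for 24 h at 37 °C. Pulsed 2 h with 0.25 μCi [3H]thymidine, trypsinized, filtered and counted. Stimulation expressed relative to maximal quinpirole. Two independent experiments.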

[6] = molecular target: T2, D(2) dopamine receptor; assay: Inverse agonist activity at human D2LR expressed in CHO-K1 cells assessed as inhibition of basal activity by beta-galactosidase based beta-arrestin recruitment assay; assay type: cell-based
In short: (§1)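 CHO-K1 cells expressing human D2L receptor, β-arrestin/β-galactosidase fragment-complementation assay. Cells plated 2500/well and grown 48 h at 37 °C. Test compounds given at 11 half-log points from 5 μM, 120 min at 37 °C. Detection reagent added and chemiluminescence read. Results given as % stimulation or inhibition of basal luminescence. Compounds counterscreened for β-gal inhibition.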

[7] = molecular target: T2, D(2) dopamine receptor; assay: Agonist activity at human D2LR expressed in CHO-K1 cells assessed as stimulation of basal activity by beta-galactosidase based beta-arrestin recruitment assay; assay type: cell-based; in short: as §1
[8] = molecular target: T1, D(3) dopamine receptor; assay: Displacement of [125I]IABN from wild type human D3R expressed in HEK293 cell membranes by gamma counting method
In short: (§2)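 Membranes from HEK 293 cells stably expressing receptor, prepared in 50 mM Tris-HCl pH 7.4/10 mM EDTA/150 mM NaCl and stored at −80 °C. […] Nonspecific binding defined with 2 μM (+)-butaclamol. Filtered, gamma counted. IC50 from single-site nonlinear regression, converted to Ki.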

[9] = molecular target: T2, D(2) dopamine receptor; assay: Displacement of [125I]IABN from chimeric human D2 receptor possessing extracellular loop II of D3 receptor expressed in HEK293 cell membranes by gamma counting method
[10] = molecular target: T2, D(2) dopamine receptor; assay: Agonist activity against human D2R expressed in HEK293 cells assessed as inhibition of forskolin-induced adenyl cyclase activity at 10 times Ki relative to quinpirole; assay type: functional, cell-based
In short: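 Whole HEK 293 cells expressing human D2R, prelabelled with [2,8-3H]adenine for 75 min at 37 °C, then given 0.1 mM IBMX. […] Stopped with TCA. [3H]cAMP separated on Dowex/alumina. Inhibition normalized to 1 μM quinpirole. Mean ± SEM of ≥3 experiments.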

[11] = molecular target: T2, D(2) dopamine receptor; settings: CHO, 1 uM
[12] = species on record: Homo sapiens; assay: Selectivity index, ratio of IC50 for human D2LR to IC50 for human D3R by beta-galactosidase based beta-arrestin recruitment assay
[13] = molecular target: T1, D(3) dopamine receptor; assay: Antagonist activity against D3R in human U2OS cells assessed as inhibition of (+)-PD128907-induced beta-arrestin translocation by beta-galactosidase based beta-arrestin recruitment assay; assay type: cell-based
[14] = molecular target: D(3) dopamine receptor (Homo sapiens, UniProt P35462, S182I); assay: Displacement of [125I]IABN from human D3R S182I mutant expressed in HEK293 cell membranes by gamma counting method; in short: as §2
[15] = molecular target: T2, D(2) dopamine receptor; assay: Displacement of [125I]IABN from wild type human D2R expressed in HEK293 cell membranes by gamma counting method
[16] = molecular target: T1, D(3) dopamine receptor; assay: Displacement of [125I]IABN from chimeric human D3 receptor possessing extracellular loop II of D2 receptor expressed in HEK293 cell membranes by gamma counting method; in short: as §2
[17] = molecular target: D(3) dopamine receptor (Homo sapiens, UniProt P35462, E90Q); assay: Displacement of [125I]IABN from human D3R E90Q mutant expressed in HEK293 cell membranes by gamma counting method; in short: as §2
[18] = molecular target: T1, D(3) dopamine receptor; settings: CHO, 10 uM
[19] = molecular target: T1, D(3) dopamine receptor; settings: CHO, 1 uM
[20] = molecular target: D(3) dopamine receptor (Homo sapiens, UniProt P35462, E90A); assay: Displacement of [125I]IABN from human D3R E90A mutant expressed in HEK293 cell membranes by gamma counting method; in short: as §2
[21] = molecular target: T2, D(2) dopamine receptor; assay: Antagonist activity against human D2R expressed in CHO cells assessed as inhibition of quinpirole-induced mitogenesis after 24 hrs by [3H]thymidine uptake assay; assay type: cell-based
In short: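 Serum-starved CHOp-D2 or CHOp-D3 cells given serial dilutions of test compound plus quinpirole (30 nM final). Incubated at 37 °C for 24 h (D2) or 16 h (D3). Then 2 h [3H]thymidine pulse, filtration and counting.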

T1 sequence (P35462 whole entry): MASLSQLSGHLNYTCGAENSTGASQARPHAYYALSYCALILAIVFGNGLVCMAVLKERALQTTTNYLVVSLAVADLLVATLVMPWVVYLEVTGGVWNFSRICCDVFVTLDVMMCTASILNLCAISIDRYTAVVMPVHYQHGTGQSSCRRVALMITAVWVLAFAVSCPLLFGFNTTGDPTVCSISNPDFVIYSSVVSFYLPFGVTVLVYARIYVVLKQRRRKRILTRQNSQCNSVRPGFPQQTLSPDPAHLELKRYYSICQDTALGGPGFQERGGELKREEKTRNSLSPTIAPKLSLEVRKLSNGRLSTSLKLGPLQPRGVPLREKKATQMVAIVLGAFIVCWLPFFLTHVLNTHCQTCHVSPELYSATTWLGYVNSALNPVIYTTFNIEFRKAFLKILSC
T2 sequence (P14416 whole entry): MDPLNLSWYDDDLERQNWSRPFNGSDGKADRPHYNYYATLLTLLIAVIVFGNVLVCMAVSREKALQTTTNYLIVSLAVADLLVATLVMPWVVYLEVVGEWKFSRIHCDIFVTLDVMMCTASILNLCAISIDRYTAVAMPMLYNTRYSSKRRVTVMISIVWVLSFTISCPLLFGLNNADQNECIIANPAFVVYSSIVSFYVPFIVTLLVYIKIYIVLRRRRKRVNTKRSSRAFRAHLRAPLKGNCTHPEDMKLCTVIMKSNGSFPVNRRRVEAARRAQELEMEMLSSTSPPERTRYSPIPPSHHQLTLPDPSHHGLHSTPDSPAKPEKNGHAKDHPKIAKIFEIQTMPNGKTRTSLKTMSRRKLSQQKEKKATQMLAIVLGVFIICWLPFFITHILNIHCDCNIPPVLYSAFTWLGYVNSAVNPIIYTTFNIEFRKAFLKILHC
Chain of D(3) dopamine receptor (Homo sapiens, UniProt P35462, E90Q) (P35462 as listed by the source E90Q): as the sequence (P35462 whole entry) above, with G9S, E90Q counted along it
Chain of D(3) dopamine receptor (Homo sapiens, UniProt P35462, S182I) (P35462 as listed by the source S182I): as the sequence (P35462 whole entry) above, with G9S, S182I counted along it
Chain of D(3) dopamine receptor (Homo sapiens, UniProt P35462, E90A) (P35462 as listed by the source E90A): as the sequence (P35462 whole entry) above, with G9S, E90A counted along it

SMILES	Ki [1] [nM]	Ki [2] [nM]	Ratio Ki [3]	IC50 [4] [nM]	inhibition [6]	Activity [7]	inhibition [10] [%]	Ratio IC50 [12]	IC50 [13] [nM]	also measured
CC(C)(C)c1nc(N2CCN(CCCCNC(=O)c3cn4nc(Cl)ccc4n3)CC2)cc(C(F)(F)F)n1				22	inactive	inactive				Activity [5]: < 1%
CC(C)(C)c1nc(N2CCN(CCCCNC(=O)c3cn4ccccc4n3)CC2)cc(C(F)(F)F)n1					inactive	inactive	-1.9	435	0.6	Ki [8]: 8.4 nM; Ki [9]: 148 nM; inhibition [11]: < 30%; Activity [5]: 0%; Ki [14]: 12 nM; Ki [15]: 702 nM; Ki [16]: 40 nM; Ki [17]: 20 nM; inhibition [18]: 40%; inhibition [19]: < 30%; Ki [20]: 13 nM
CC(C)(C)c1nc(N2CCN(CCCCNC(=O)c3cn4cccnc4n3)CC2)cc(C(F)(F)F)n1			36	37	inactive	inactive	9.2	93	0.4	Activity [5]: < 1%
CC(C)(C)c1nc(N2CCN(CCCCNC(=O)c3cc4cccnc4s3)CC2)cc(C(F)(F)F)n1	32	683	21							
CN(C)Cc1cccc2nc(C(=O)NCCCCN3CCN(c4cc(C(F)(F)F)nc(C(C)(C)C)n4)CC3)cn12			11		inactive	inactive		9.7		Ki [8]: 16 nM; Ki [9]: 176 nM; Ki [14]: 24 nM; Ki [15]: 245 nM; Ki [16]: 44 nM; Ki [17]: 12 nM; Ki [20]: 12 nM
CC(C)(C)c1cc(N2CCN(CCCCNC(=O)c3cn4ccccc4n3)CC2)nc(C(C)(C)C)n1			19							
CC(C)(C)c1nc(N2CCN(CCCCNC(=O)c3cc4ccccc4[nH]3)CC2)cc(C(F)(F)F)n1	11	913	83	418	inactive	inactive		75	5.6	
N#Cc1cc(N2CCN(CCCCNC(=O)c3cn4ccccc4n3)CC2)cc(C(F)(F)F)c1	6.4	191	30							
CC(C)(C)c1nc(N2CCN(CCCCNC(=O)c3sc4ncccc4c3N)CC2)cc(C(F)(F)F)n1	35	481	14							
CC(C)(C)c1nc(N2CCN(CCCCNC(=O)[C@H]3CC[C@H](c4ccccc4)CC3)CC2)cc(C(F)(F)F)n1					inactive	inactive				inhibition [11]: < 30%; inhibition [18]: 40%; inhibition [19]: < 30%
CC(C)(C)c1nc(N2CCN(CCCCNC(=O)c3cn4ccncc4n3)CC2)cc(C(F)(F)F)n1			56	49	inactive	inactive		163	0.3	inhibition [11]: < 30%; Activity [5]: < 20%; inhibition [18]: 40%; inhibition [19]: < 30%
CC(C)(C)c1nc(N2CCN(CCCCNC(=O)c3nc4ccccc4[nH]3)CC2)cc(C(F)(F)F)n1	4.3	336	78	301	inactive	inactive	5.6	35	8.5	Activity [5]: < 20%; IC50 [21]: 490 nM
CC(C)(C)c1cc(N2CCN(CCCCNC(=O)c3cn4ccccc4n3)CC2)cc(C(C)(C)C)c1	124	1300	11							

The next lines start with results.

Ki [1] [nM]	Ki [2] [nM]	Ratio Ki [3]	IC50 [4] [nM]	inhibition [6]	Activity [7]	inhibition [10] [%]	Ratio IC50 [12]	IC50 [13] [nM]	SMILES	also measured
2010	24900	12							Cc1nc(N2CCN(CCCCNC(=O)c3cn4ccccc4n3)CC2)cc(C(F)(F)F)n1	
77	1560	20							O=C(NCCCCN1CCN(c2ccc3ccccc3n2)CC1)c1cn2ccccc2n1	
148	3650	25							Cc1cc(N2CCN(CCCCNC(=O)c3cn4ccccc4n3)CC2)nc(C(F)(F)F)n1	
20		29	161	inactive	inactive	1.4	3.1	52	O=C(NCCCCN1CCN(c2ccnc3ccccc23)CC1)c1cn2ccccc2n1	
		4.5	248	inactive	inactive	19	0.6	409	O=C(NCCCCN1CCN(c2ncnc3ccccc23)CC1)c1cn2ccccc2n1	
2.9	162	56	60	inactive	inactive	32	33	1.8	O=C(NCCCCN1CCN(c2cccc(C(F)(F)F)c2)CC1)c1cn2ccccc2n1	
10	178	18							O=C(NCCCCN1CCN(c2ccccc2)CC1)c1cn2ccccc2n1	
3.5	19	5.4	6.6	inactive	inactive	25	9.4	0.7	COc1ccccc1N1CCN(CCCCNC(=O)c2cn3ccccc3n2)CC1	Activity [5]: < 20%; IC50 [21]: 26 nM
